Bioassay records as filed in PubChem.
Rows were chosen to be rich in hits. Some 1.6% of all compounds tested hit in one or more screens of this group.
p47phox inh = inhibitors of human p47phox binding; p47phox/p22phox peptide binding, fluorescence polarization, 2 h; inhibition, % at 24.7 µM; hit rate 0.53% among 220,000;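 active means inhibition above about 30%, limit read from the data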;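 further: 0% = p47phox with labelled peptide and 100% = labelled peptide alone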
ABCB1 block = inhibitors of human ABCB1 transporter, ABCG2 counter-screen; P08183; CCRF-Adr cells, JC-1 efflux, flow cytometry; inhibition, % at 6.6 µM; hit rate 0.067% among 190,000; AID 1326; in the data active means inhibition above about 40%;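 further: 0% = vehicle and 100% = reference inhibitor; higher value means more JC-1 retained so stronger ABCB1 efflux block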
PHOSPHO1 inh = PHOSPHO1 (human) inhibition. recombinant PHOSPHO1, absorbance phosphatase assay. hit rate 1.1% among 290,000. inhibition, % at 13.3 µM; in the data active means inhibition above about 60%
HSV augment = HSV replication enhancement | HSV replication augmentation in cells, fold increase | maximum fold increase | hit rate 0.005% among 220,000 | AID 1956; in the data active means maximum fold increase above about 1.5; tested in PC3 cells
PKD1 inh = PKD1 (human) kinase inhibition | PKD1 kinase fluorescence polarization assay | AID 797 | hit rate 0.056% among 200,000 | Q15139 | inhibition, % (no concentration beside the values); in the data active means inhibition above about 50%
Target sequence (Q15139 whole entry, looked up): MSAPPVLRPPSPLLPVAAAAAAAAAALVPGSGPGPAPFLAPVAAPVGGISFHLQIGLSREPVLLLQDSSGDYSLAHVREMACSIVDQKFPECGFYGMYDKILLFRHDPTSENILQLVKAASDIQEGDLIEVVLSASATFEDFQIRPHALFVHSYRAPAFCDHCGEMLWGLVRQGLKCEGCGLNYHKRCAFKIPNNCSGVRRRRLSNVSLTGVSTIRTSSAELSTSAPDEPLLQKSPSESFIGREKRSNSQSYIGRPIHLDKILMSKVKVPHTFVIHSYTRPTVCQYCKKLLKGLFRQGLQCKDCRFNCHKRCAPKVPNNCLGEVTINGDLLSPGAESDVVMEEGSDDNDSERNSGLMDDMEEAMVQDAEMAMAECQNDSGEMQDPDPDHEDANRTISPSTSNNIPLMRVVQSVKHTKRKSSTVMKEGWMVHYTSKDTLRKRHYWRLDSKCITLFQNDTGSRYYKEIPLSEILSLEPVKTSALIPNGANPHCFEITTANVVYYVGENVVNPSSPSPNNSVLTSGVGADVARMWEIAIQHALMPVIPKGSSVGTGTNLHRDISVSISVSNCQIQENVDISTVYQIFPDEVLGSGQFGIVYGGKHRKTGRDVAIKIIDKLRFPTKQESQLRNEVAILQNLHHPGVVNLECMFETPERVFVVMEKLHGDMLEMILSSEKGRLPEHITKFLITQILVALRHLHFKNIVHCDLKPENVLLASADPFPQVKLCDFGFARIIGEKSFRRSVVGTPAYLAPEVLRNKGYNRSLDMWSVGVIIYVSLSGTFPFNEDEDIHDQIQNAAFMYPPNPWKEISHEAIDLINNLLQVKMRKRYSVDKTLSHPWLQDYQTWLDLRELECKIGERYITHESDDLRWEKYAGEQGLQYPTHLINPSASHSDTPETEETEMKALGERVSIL
ABCG2 inh = human ABCG2 inhibition, ABCB1 as counter-screen; Q9UNQ0; IgMXP3 cells, JC-1 efflux, flow cytometry; inhibition, % at 6.6 µM; hit rate 0.1% among 190,000; AID 1325;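 active means inhibition above 80%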;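 further: 0% = DMSO and 100% = nicardipine control wells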
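Test system: ABCG2 IgMXP3 and barcoded ABCB1 CCRF-Adr cell mix; Schedule: cells with compound and JC-1, 10 min at 25 °C, rotating, no wash; Technique: flow cytometry of retained JC-1 fluorescence; Measure: % inhibition of efflux relative to nicardipine and DMSO; Controls: nicardipine high and DMSO low controls.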
Starred values were filed as active, the others as inactive; i = inactive; . = no result shown.

SMILES	p47phox inh	ABCB1 block	PHOSPHO1 inh	HSV augment	PKD1 inh	ABCG2 inh
CC(C)Sc1nc(SCC(=O)O)c2c3c(sc2n1)COC(C)(C)C3	-11	.	84*	i	.	.
Cc1cc(NC(=O)CSc2nnc(-c3ccc([N+](=O)[O-])cc3)o2)no1	.	.	68*	.	.	.
CCOC(=O)Cn1c(=S)[nH]c2c(oc3ccc(Cl)cc32)c1=O	-7	-1	93*	i	-2	-3
CN(C(=O)COc1ccccc1C(=O)NCCc1ccccc1)c1ccccc1	0	3	6	.	2	9
O=C(O)c1ccc(N2CCOCC2)c(N2C(=O)C3C4C=CC(C4)C3C2=O)c1 (stereo not drawn)	4	0	62*	i	-3	0
CCOc1ccc2c(c1)C(c1cccs1)=NNC(c1cccnc1)=N2	44*	1	25	i	-4	3
COc1cccc(-n2c(CNC(=O)OC(C)(C)C)n[nH]c2=S)c1	-14	0	84*	i	7	0
COc1cccc(-n2c(COc3ccc(C)cc3)nnc2SCC(N)=O)c1	10	0	55	i	8	0
N#Cc1ccccc1OCC(=O)OCCCOC(=O)COc1ccccc1C#N	.	.	20	.	.	.
COc1cc(NC(=O)c2ccc3c(=O)n(Cc4ccco4)c(=S)[nH]c3c2)cc(OC)c1OC	15	-1	76*	i	-14	-2
O=C(COc1ccc(/C=N/NC(=O)c2cc3ccccc3o2)cc1Br)Nc1ccccc1	38*	0	-1	i	-7	-1
COc1ccc(/C=N/Nc2ccccc2C(=O)O)cc1Cn1cc([N+](=O)[O-])cn1	-9	.	60*	i	.	.
COc1ccc(CN2CCCC(C(=O)c3cccc(C(F)(F)F)c3)C2)cc1O (stereo not drawn)	-8	2	8	i	7	4
CCCCCCCSc1nnc(-c2ccccc2N)c(=O)[nH]1	-6	0	-14	i	2	1
CSCc1ccc(C(=O)NCc2ccc(F)cc2)cc1	-6	1	3	i	4	4
O=C(Nc1ccccc1)c1ccc(=O)n(Cc2ccc(F)c(F)c2)c1	-6	2	65*	i	3	13
Cc1ccc(C)c(S(=O)(=O)NC(C)C(=O)Nc2ccc(-c3nc4ccccc4s3)cc2)c1 (stereo not drawn)	-14	0	58	i	-1	0
CCc1ccc(-n2cnc3cc(C(=O)NCC(OC)OC)ccc32)cc1	.	.	-33	.	.	.
COCCC(=O)N1CCC(Oc2ccc(C(=O)N3CCCC(CCCO)C3)cc2)CC1 (stereo not drawn)	.	.	9	.	.	.
C#CCSc1nnc(CSc2nc3ccccc3s2)n1-c1ccccc1	-34	1	76*	i	-9	2
CC(C)CNC(=S)NNC(=O)c1ccc2c(c1)OCO2	-9	-2	62*	.	2	-2
COC(=O)C1=C(C)Nc2ccc(C)cc2S1	-28	0	38	i	-8	-1
CC(=NCCCn1ccnc1)c1c(C)[nH]n(-c2ccc([N+](=O)[O-])cc2)c1=O	2	1	-21	i	-4	16
C#CCSc1nnc(-c2ccc(OC)cc2)o1	-5	0	69*	i	-9	2
COc1ccc(OCc2cc(C(=O)N3CCC(c4ccccc4)CC3)no2)c(Cl)c1	.	.	14	.	.	.
SMILES	p47phox inh	ABCB1 block	PHOSPHO1 inh	HSV augment	PKD1 inh	ABCG2 inh
CC(C)CN1CCN(C(=O)CCc2nnc(Cc3c[nH]c4ccccc34)o2)[C@@H](C)C1=O	.	.	66*	.	.	.
COc1ccc(C(=O)NCCSCc2ccc(C)cc2)cc1	0	1	50	i	3	5
COCC(=O)Nc1nnc(COc2ccc(Cl)cc2)s1	12	1	8	i	-9	8
COC(=O)c1sc(-c2ccc(C(C)(C)C)cc2)cc1NC(=O)CCC(=O)O	33*	.	42	i	.	.
O=C(O)C1C2CCC(O2)C1C(=O)Nc1ccc(OC(F)F)cc1 (stereo not drawn)	.	.	34	.	.	.
COc1cc(C(=O)Nc2nc(C)cc(C)n2)cc(OC)c1OC	-2	.	-4	i	.	.
CCOC(=O)C1CCN(CC(O)COCc2ccccc2)CC1 (stereo not drawn)	.	.	7	.	.	.
CC(=O)c1c[nH]c(C(=O)NCc2cccc(C(F)(F)F)c2)c1	.	.	9	.	.	.
O=C(NC1CCCC1)C1CC(c2ccc(F)cc2)=NO1 (stereo not drawn)	60*	1	-92	i	-5	2
O=C(CSc1ncccn1)c1ccccc1Br	-13	0	61*	i	-7	3
COC(=O)C1=C(C(=O)OC)SC(=C2C(=S)C(C)(C)N(C(=O)C3CC3)c3ccccc32)S1	-14	1	79*	i	0	1
CCOC(=O)N1CCN(c2nc(C(F)(F)F)nc3c(C)cc(C)cc23)CC1	-23	1	-6	i	-2	53
Cc1ccc([N+](=O)[O-])cc1NC(=O)CN1CCC(C)CC1	72*	1	8	.	2	4
O=C(Nc1cccc([N+](=O)[O-])c1)c1cc(S(=O)(=O)N2CCOCC2)cs1	.	.	27	.	.	.
N=c1c[n+](-c2ccc(Cl)cc2)[n-]o1	8	0	93*	i	-7	3
O=C(Cc1ccc([N+](=O)[O-])cc1)Nc1cc(C(F)(F)F)cc(C(F)(F)F)c1	-4	.	21	i	.	.
Cc1cc(C)cc(N(C(C)C(=O)N2CCCC2)S(C)(=O)=O)c1 (stereo not drawn)	.	.	-7	.	.	.
COc1cc(/C=C(/NC(=O)c2ccccc2)C(=O)N2CCOCC2)c([N+](=O)[O-])cc1OC	.	.	58	.	.	.
C=CCNc1sc(C(=O)c2ccc(C)cc2)c(N)c1C#N	-14	0	96*	i	10	1
COc1ccc(C2(CNS(=O)(=O)c3ccccc3)CCOCC2)cc1	0	0	64*	i	-4	-2
S=c1[nH]nc(COc2ccccc2)n1C1CCCCC1	-17	-2	66*	i	2	-4
Cc1nn(C)cc1CN(C)C(=O)c1cc(COc2ccc(F)cc2F)on1	-3	-1	64*	i	-3	-2
CCN(CC)C(=O)CSc1nnc(-c2cc3ccccc3cc2O)n1CC	4	1	62*	i	3	6
COc1ccc(NC(=S)N(CCCN2CCCC2)Cc2cccn2Cc2ccc(Cl)cc2)cc1Cl	43*	3	-32	i	0	2
Cn1c(SCC(=O)NCc2ccc(F)cc2)nc2c([nH]c3ccccc32)c1=O	-9	0	25	i	1	11
